Results published in ChEMBL document CHEMBL1143889, “N-Phenyl and N-phenylalkyl-maleimides acting against Candida spp.: time-to-kill, stability, interaction with maleamic acids” (2008).
Calls of active or inactive are those of the source.

Experiments:
Torulaspora delbrueckii = test: Antifungal activity against Candida coliculosa C 122-2000 after 48 hrs by CLSI M27-A2 method; assay type: functional
In short: (§1)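 Broth microdilution per CLSI M27-A2 in RPMI-1640, with twofold dilutions giving final 250–0.98 µg/mL. The inoculum was modified to 1–5 × 10⁴ CFU/mL instead of 1–5 × 10³, with ketoconazole and amphotericin B as positive controls. MIC was the lowest concentration giving total growth inhibition, read visually. Strains were grown on Sabouraud-chloramphenicol agar for 24 h at 37 °C.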

Candida albicans [1] = test: Antifungal activity against Candida albicans C 130-2000 after 48 hrs by CLSI M27-A2 method; assay type: functional; in short: as §1
Kluyveromyces marxianus = test: Antifungal activity against Candida kefyr C 123-2000 after 48 hrs by CLSI M27-A2 method; assay type: functional; in short: as §1
Nakaseomyces glabratus = test: Antifungal activity against Candida glabrata C 115-2000 after 48 hrs by CLSI M27-A2 method; assay type: functional; in short: as §1
Candida albicans [2] = test: Antifungal activity against Candida albicans ATCC 10231 after 48 hrs by CLSI M27-A2 method; assay type: functional; conditions: ATCC 10231, 48 h; in short: as §1
Candida albicans [3] = test: Antifungal activity against Candida albicans C 126-2000 after 48 hrs by CLSI M27-A2 method; assay type: functional; in short: as §1
Candida albicans [4] = test: Antifungal activity against Candida albicans C 127-2000 after 48 hrs by CLSI M27-A2 method; assay type: functional; in short: as §1
Candida albicans [5] = test: Antifungal activity against Candida albicans C 125-2000 after 48 hrs by CLSI M27-A2 method; assay type: functional; in short: as §1
Candida albicans [6] = test: Antifungal activity against Candida albicans C 129-2000 after 48 hrs by CLSI M27-A2 method; assay type: functional; in short: as §1
Candida tropicalis = test: Antifungal activity against Candida tropicalis C 137-1997 after 48 hrs by CLSI M27-A2 method; assay type: functional; in short: as §1
Pichia kudriavzevii = test: Antifungal activity against Candida krusei C 117-2000 after 48 hrs by CLSI M27-A2 method; assay type: functional; in short: as §1
Clavispora lusitaniae = test: Antifungal activity against Candida lusitaniae C 131-2000 after 48 hrs by CLSI M27-A2 method; assay type: functional; in short: as §1
Candida parapsilosis = test: Antifungal activity against Candida parapsilosis C 124-2000 after 48 hrs by CLSI M27-A2 method; assay type: functional; conditions: Lodderomyces parapsilosis; in short: as §1
Candida albicans [7] = test: Antifungal activity against Candida albicans C 128-2000 after 48 hrs by CLSI M27-A2 method; assay type: functional; in short: as §1
Candida albicans [8] = test: Antifungal activity against Candida albicans ATCC 10231 pre-incubated for 5 days analysed after 24 hrs by CLSI M27-A2 method; assay type: functional
In short: (§2)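 Twofold maleimide dilutions (1000–0.98 µg/mL) in complete M27-A2 medium without inoculum were held at 37 °C, with one plate row filled on each of 7 consecutive days to give 0–7 days of pre-incubation. All wells were then inoculated with C. albicans ATCC 10231 at 1–5 × 10⁴ CFU/mL and incubated for 24 h at 37 °C. MIC was read per row, in duplicate.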

Candida albicans [9] = test: Antifungal activity against Candida albicans ATCC 10231 within 90 mins by time-to-kill study; assay type: functional, organism-based
In short: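 C. albicans ATCC 10231 (2–2.5 × 10⁴ CFU/mL) in 5 mL RPMI-1640 was exposed to 1× MFC of compound at 37 °C with agitation. 10 µL samples taken at 0, 30, 60, 90 and 120 min, and at 4, 8, 12 and 24 h, were plated on drug-free SDA and colonies counted after 24–48 h at 37 °C. Run in duplicate.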

Candida albicans [10] = test: Antifungal activity against Candida albicans ATCC 10231 pre-incubated for 2 days analysed after 24 hrs by CLSI M27-A2 method; assay type: functional; in short: as §2
Candida albicans [11] = test: Antifungal activity against Candida albicans ATCC 10231 preincubated for 7 days analysed after 24 hrs by CLSI M27-A2 method; assay type: functional; in short: as §2
Candida albicans [12] = test: Antifungal activity against Candida albicans ATCC 10231 pre-incubated for 6 days analysed after 24 hrs by CLSI M27-A2 method; assay type: functional; in short: as §2
Candida albicans [13] = test: Antifungal activity against Candida albicans ATCC 10231 pre-incubated for 1 day analysed after 24 hrs by CLSI M27-A2 method; assay type: functional; in short: as §2
Candida albicans [14] = test: Antifungal activity against Candida albicans ATCC 10231 after 24 hrs by CLSI M27-A2 method; assay type: functional; conditions: ATCC 10231, 24 h; in short: as §1
Candida albicans [15] = test: Antifungal activity against Candida albicans ATCC 10231 pre-incubated for 3 days analysed after 24 hrs by CLSI M27-A2 method; assay type: functional; in short: as §2
Candida albicans [16] = test: Antifungal activity against Candida albicans ATCC 10231 pre-incubated for 4 days analysed after 24 hrs by CLSI M27-A2 method; assay type: functional; in short: as §2

O=C(O)/C=C\C(=O)Nc1ccccc1
> 250 µg/mL: MIC (Torulaspora delbrueckii) | MIC (Candida albicans [1]) | MIC (Kluyveromyces marxianus) | MIC (Nakaseomyces glabratus) | MIC (Candida albicans [2]) | MIC (Candida albicans [3]) | MIC (Candida albicans [4]) | MIC (Candida albicans [5]) | MIC (Candida albicans [6]) | MIC (Candida tropicalis) | MIC (Pichia kudriavzevii) | MIC (Clavispora lusitaniae) | MIC (Candida parapsilosis) | MIC (Candida albicans [7])

O=C(O)/C=C\C(=O)NCc1ccccc1
> 250 µg/mL: MIC (Torulaspora delbrueckii) | MIC (Candida albicans [1]) | MIC (Kluyveromyces marxianus) | MIC (Nakaseomyces glabratus) | MIC (Candida albicans [2]) | MIC (Candida albicans [3]) | MIC (Candida albicans [4]) | MIC (Candida albicans [5]) | MIC (Candida albicans [6]) | MIC (Candida tropicalis) | MIC (Pichia kudriavzevii) | MIC (Clavispora lusitaniae) | MIC (Candida parapsilosis) | MIC (Candida albicans [7])

O=C1C=CC(=O)N1CCCCc1ccccc1
250 µg/mL: MIC (Candida albicans [12])
3.9 µg/mL: MIC (Candida albicans [10]) | MFC (Torulaspora delbrueckii) | MIC (Torulaspora delbrueckii) | MIC (Candida albicans [13]) | MFC (Candida albicans [1]) | MFC (Nakaseomyces glabratus) | MIC (Candida albicans [2]) | MFC (Candida albicans [4]) | MIC (Candida albicans [14]) | MFC (Clavispora lusitaniae) | MIC (Clavispora lusitaniae)
1000 µg/mL: MIC (Candida albicans [11])
7.81 µg/mL: MFC (Kluyveromyces marxianus)
1.95 µg/mL: MIC (Candida albicans [1]) | MIC (Kluyveromyces marxianus) | MIC (Nakaseomyces glabratus) | MFC (Candida albicans [3]) | MIC (Candida albicans [4]) | MFC (Candida albicans [5]) | MFC (Candida albicans [6]) | MIC (Candida parapsilosis) | MFC (Candida albicans [7])
0.97 µg/mL: MIC (Candida albicans [3]) | MIC (Candida albicans [5]) | MIC (Candida albicans [6]) | MIC (Candida albicans [7])
32.2 µg/mL: MFC (Candida tropicalis)
active: Activity (Candida albicans [9])
125 µg/mL: MIC (Candida albicans [8])
31.2 µg/mL: MIC (Candida albicans [16])
15.8 µg/mL: MIC (Candida tropicalis) | MFC (Pichia kudriavzevii) | MIC (Candida albicans [15])
7.8 µg/mL: MFC (Candida albicans [2]) | MIC (Pichia kudriavzevii) | MFC (Candida parapsilosis)
